Data set [1] can be described thus: Chelation of Zn(II) in bacterial VIM-2 (unknown origin) by isothermal calorimetric assay. In a few lines: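 ITC at 25 °C. VIM-2 at 19 μM in 10 mM HEPES-NaOH, 0.15 M NaCl, pH 7.5 with DMSO matched to 1%, titrated with compound at 200 μM: one 0.5 μL injection, then 19 × 2 μL at 150 s intervals. Buffer dilution heats subtracted. Nonlinear fit gives n, Ka and ΔH°; values regarded as apparent.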

Data set [2] is described as follows: Chelation of Zn(II) in bacterial NDM-1 (unknown origin) by isothermal calorimetric assay. For orientation: In ITC the heat of successive injections is recorded.
Data set [3] can be described thus: Metabolic stability in CD-1 mouse microsomes assessed as intrinsic clearance at 37 degC by LC-MS/MS analysis. The format is ADME, Microsome. As to conditions: for microsomal CLint: CD-1, mouse; for Stability: mouse. In a few lines:
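Mouse liver microsomes, mixed gender, at 37 °C for 40 min; propranolol control. Reports t1/2, intrinsic clearance and % intact compound remaining at 40 min.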

Data set [4] concerns Bacteria. The data set can be described thus: Inhibition of bacterial NDM-1 (unknown origin) assessed as Zn(II) content in protein at 48 uM at 48 uM by overnight equilibrium dialysis. In a few lines:
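VIM-2 or NDM-1 (3 μM final) in 50 mM HEPES pH 7.5 mixed with compound at 0–48 μM. Incubated 1 h on ice, then dialysed overnight at 4 °C against 50 mM HEPES pH 7.5. Zn(II) content measured by atomic absorption at 213.86 nm against a zinc standard curve. Each point averages three samples.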
A general note: In equilibrium dialysis free small molecules cross a membrane that holds back macromolecules.

In data set [5] the test system is Bacteria. Nature of the data set: Inhibition of bacterial VIM-2 (unknown origin) assessed as decrease in Zn(II) content in protein at 50 uM by native MS analysis. In a few lines: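 Purified VIM-2 or NDM-1 was given 2 mM TCEP and 2 equiv ZnCl2, incubated 1 h, and dialysed overnight into 100 mM ammonium acetate pH 7.5. Enzyme at 10 μM was then incubated 5 min with 50 μM compound. Positive-mode nanoESI on an Orbitrap, scanning m/z 1000–4000. Species assigned from deconvoluted masses.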

Data set [6] can be described thus: Binding affinity to Zn(II) assessed as dissociation constant by isothermal calorimetric assay.
For data set [7], the system named is Bacteria. Nature of the data set: Inhibition of bacterial IMP-1 (unknown origin) expressed in Escherichia coli EXPRESS BL21(DE3) assessed as inhibition constant by measuring rate of substrate hydrolysis at 100 uM by UV-visible spectrophotometry relative to control. In a few lines:
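Reporter-substrate assay with purified MBL (1–70 nM final) in 50 mM HEPES pH 7.5 at 30 °C. […] Inhibitor 0.5–1000 μM final. Ki derived from the v0/vi vs [I] slope assuming competitive inhibition, or from a Dixon plot. Ki given when inhibition >70%, otherwise % inhibition at 100 μM. Triplicate.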

Data set [8] concerns the target T1, Insulin-degrading enzyme (Homo sapiens, UniProt P14735).
T1 sequence (P14735 whole entry): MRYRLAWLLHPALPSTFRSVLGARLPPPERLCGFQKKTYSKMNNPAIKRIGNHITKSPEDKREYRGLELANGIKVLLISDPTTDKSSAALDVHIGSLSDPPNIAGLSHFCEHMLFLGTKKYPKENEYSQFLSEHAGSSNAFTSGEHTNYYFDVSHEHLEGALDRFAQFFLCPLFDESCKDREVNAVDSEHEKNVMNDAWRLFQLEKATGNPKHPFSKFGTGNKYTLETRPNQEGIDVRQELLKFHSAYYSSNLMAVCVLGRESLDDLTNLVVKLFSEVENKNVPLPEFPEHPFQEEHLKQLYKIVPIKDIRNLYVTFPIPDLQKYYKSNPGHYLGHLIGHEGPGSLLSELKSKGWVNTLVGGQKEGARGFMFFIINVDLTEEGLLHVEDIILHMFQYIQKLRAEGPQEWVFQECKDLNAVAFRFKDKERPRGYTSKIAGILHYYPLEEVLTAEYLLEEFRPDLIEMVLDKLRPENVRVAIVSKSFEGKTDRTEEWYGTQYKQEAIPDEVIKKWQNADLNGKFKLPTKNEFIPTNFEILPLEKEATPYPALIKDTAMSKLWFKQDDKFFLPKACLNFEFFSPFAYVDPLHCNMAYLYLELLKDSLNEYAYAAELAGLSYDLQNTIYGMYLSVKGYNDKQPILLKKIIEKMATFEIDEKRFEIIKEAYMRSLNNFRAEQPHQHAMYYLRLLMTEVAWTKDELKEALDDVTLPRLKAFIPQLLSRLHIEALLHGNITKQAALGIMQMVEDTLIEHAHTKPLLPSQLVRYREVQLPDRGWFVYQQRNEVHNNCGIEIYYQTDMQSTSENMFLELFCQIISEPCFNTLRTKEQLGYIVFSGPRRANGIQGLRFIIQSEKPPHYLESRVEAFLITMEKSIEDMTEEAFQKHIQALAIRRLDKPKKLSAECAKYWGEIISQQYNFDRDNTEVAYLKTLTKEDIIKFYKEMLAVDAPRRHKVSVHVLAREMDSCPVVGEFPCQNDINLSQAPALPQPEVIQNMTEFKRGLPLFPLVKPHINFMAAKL
Nature of the data set: Inhibition of recombinant human IDE using ATTO 655-Cys-Lys-Leu-Val-Phe-Phe-Ala-Glu-Asp-Trp as substrate measured after 45 mins by fluorescence assay.

The source made the active and inactive calls. No cut-off for these calls is given here.

For orientation: microsomal CLint means the rate of metabolic loss divided by the concentration. In general, inhibition refers to the percentage by which the read-out fell short of the control. The term Kd denotes the concentration at which binding is half-saturated. As usually defined, the IC50 is the concentration at which inhibition is half-maximal.

For the molecule `O=C(O)[C@H](CCCn1c(-c2ccccc2)n[nH]c1=S)N(Cc1ccccn1)Cc1ccccn1`, the result in data set [1] and in data set [2] was inactive. Moreover, in data set [3], the microsomal CLint came out at 16.5 µL/min/mg. For the same molecule, the Activity in data set [4] worked out at 1.09 equiv. For the same molecule, the inhibition entry in data set [5] is “Active”. For the same molecule, the Kd in data set [6] was found to be 0.01 µM. In addition, the inhibition in data set [7] is less than 30%. For the same molecule, in data set [8], the IC50 is 41 µM.
Turning to `Cc1[nH]cnc1CN(Cc1c[nH]cn1)[C@@H](CCCn1c(-c2ccccc2)n[nH]c1=S)C(=O)O`, in data set [3], the microsomal CLint is 5.5 µL/min/mg. In data set [8], the IC50 was 35 µM.
Take `O=C(O)[C@H](CCn1c(-c2ccccc2)n[nH]c1=S)N(Cc1c[nH]cn1)Cc1c[nH]cn1`: in data set [3], the intrinsic metabolic clearance (microsomal CLint) worked out at 10.6 µL/min/mg. In data set [8], the concentration for half-maximal inhibition (IC50) is 17 µM.
Consider `O=C(O)[C@H](CCCn1c(-c2ccc3ccccc3c2)n[nH]c1=S)N(Cc1c[nH]cn1)Cc1c[nH]cn1`, for which, in data set [3], the Stability result is “Stable”. In data set [8], the IC50 stood at 9.1 µM.
In the case of `O=C(O)[C@H](CCCn1c(-c2ccccc2)n[nH]c1=S)N(Cc1c[nH]cn1)Cc1c[nH]cn1`, the outcome in data set [1] and in data set [2] was Active. Further, the Stability entry in data set [3] is recorded as “Stable”. Also, in data set [4], the Activity is 1.09 equiv. In data set [5], the inhibition entry is “Active”. For the same molecule, in data set [6], the Kd amounted to 0.01 µM. In addition, in data set [7], the inhibition amounted to 40%. Also, in data set [8], the IC50 worked out at 20 µM.

Values taken from ChEMBL document CHEMBL5236609, “Optimization of 1,2,4-Triazole-3-thiones toward Broad-Spectrum Metallo-β-lactamase Inhibitors Showing Potent Synergistic Activity on VIM- and NDM-1-Producing Clinical Isolates” (J Med Chem, 2022).
